Measurements: ChEMBL document CHEMBL1148039, “New aporphine alkaloids from guatteria foliosa” (1994)
The source made the active and inactive calls. No cut-off for these calls is given here.

Legend:
Trypanosoma cruzi = assay: Antiprotozoal activity against trypomastigotes form of Trypanosoma cruzi Y at 250 ug/ml after 24 hrs; format: functional
How it was run: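 Bloodstream trypomastigotes taken from blood of T. cruzi-infected mice and incubated with test compound (DMSO solution) for 24 h at 4°. Parasites then counted. Assay done three times.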

Leishmania donovani [1] = assay: Antiprotozoal activity against promastigotes form of Leishmania donovani pp-75 assessed as total lysis of parasites at 100 ug/ml after 24 hrs; format: functional, organism-based
How it was run: (§1)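 Promastigotes of each Leishmania strain exposed to test compound at 100 µg/ml, dissolved in DMSO, for 24 h at 28°. Viability judged by direct inverted-microscope observation and scored against controls: 0 no lysis; + less mobile; ++ modified or immobilized; +++ total lysis. Three independent runs.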

Leishmania braziliensis [2] = assay: Antiprotozoal activity against promastigotes form of Leishmania braziliensis 2903 assessed as total lysis of parasites at 100 ug/ml after 24 hrs; format: functional, organism-based
How it was run: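 Promastigotes exposed to compound (dissolved in DMSO) at 100 µg/ml for 24 h at 28°. Viability judged by direct observation under an inverted microscope and scored as 0 (no lysis), + (less mobile than controls), ++ (modified or immobilized) or +++ (total lysis). Each assay run three times. Glucantime and pentamidine used as control drugs.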

Leishmania amazonensis [3] = assay: Antiprotozoal activity against promastigotes form of Leishmania amazonensis H-142 assessed as total lysis of parasites at 100 ug/ml after 24 hrs; format: functional, organism-based; how it was run: as §1
Leishmania amazonensis [4] = assay: Antiprotozoal activity against promastigotes form of Leishmania amazonensis LV79 assessed as total lysis of parasites at 100 ug/ml after 24 hrs; format: functional, organism-based; how it was run: as §1
Leishmania donovani [5] = assay: Antiprotozoal activity against promastigotes form of Leishmania donovani pp-75 assessed as less mobile parasites at 100 ug/ml after 24 hrs; format: functional, organism-based; how it was run: as §1
Leishmania braziliensis [6] = assay: Antiprotozoal activity against promastigotes form of Leishmania braziliensis 2903 assessed as immobilized parasites at 100 ug/ml after 24 hrs; format: functional, organism-based; how it was run: as §1
Leishmania amazonensis [7] = assay: Antiprotozoal activity against promastigotes form of Leishmania amazonensis H-142 assessed as less mobile parasites at 100 ug/ml after 24 hrs; format: functional, organism-based; how it was run: as §1
Leishmania amazonensis [8] = assay: Antiprotozoal activity against promastigotes form of Leishmania amazonensis LV79 assessed as less mobile parasites at 100 ug/ml after 24 hrs; format: functional, organism-based; how it was run: as §1
Leishmania donovani [9] = assay: Antiprotozoal activity against promastigotes form of Leishmania donovani pp-75 assessed as immobilized parasites at 100 ug/ml after 24 hrs; format: functional, organism-based; how it was run: as §1

Compound: COc1cccc2c1-c1c3c(c(OC)c4ccnc(c14)C2=O)OCO3
- Activity (Trypanosoma cruzi): 46.6%

Compound: COc1c2c3c(c4c1OCO4)-c1ccc(O)cc1C(C)(O)C3=NCC2 (stereo not given)
- Activity (Trypanosoma cruzi): 0%

Compound: COc1c(O)c2c3c(c1OC)-c1ccccc1C[C@H]3NCC2
- Activity (Trypanosoma cruzi): 68.2%

Compound: COc1cccc2c1-c1c3c(c(OC)c4c1[C@@H](C2)NCC4)OCO3
- Activity (Trypanosoma cruzi): 35.7%

Compound: COc1c(O)c2c3c(c1OC)-c1ccc(O)cc1C[C@@H]3NCC2
- Activity (Trypanosoma cruzi): 2.55%

Compound: N=C(N)c1ccc(OCCCCCOc2ccc(C(=N)N)cc2)cc1
- Activity (Leishmania donovani [1]): Active
- Activity (Leishmania braziliensis [2]): Active
- Activity (Leishmania amazonensis [3]): Active
- Activity (Leishmania amazonensis [4]): Active

Compound: COc1c(O)cc(CCN(C)C)c2ccc3ccccc3c12 [ARGENTININE]
- Activity (Leishmania donovani [5]): Active
- Activity (Leishmania braziliensis [6]): Active
- Activity (Leishmania amazonensis [7]): Active
- Activity (Leishmania amazonensis [8]): Active
- Activity (Trypanosoma cruzi): 81.3%

Compound: COc1cc2c(cc1O)C[C@H]1c3cc(O)c(OC)cc3CCN1C2 [COREXIMINE]
- Activity (Leishmania donovani [9]): Active
- Activity (Leishmania braziliensis [6]): Active
- Activity (Leishmania amazonensis [7]): Active
- Activity (Leishmania amazonensis [8]): Active
- Activity (Trypanosoma cruzi): 0%

Compound: COc1c2c3c(c4c1OCO4)-c1c(O)cccc1C[C@H]3NCC2 [ELMERRILLICINE]
- Activity (Trypanosoma cruzi): 0%

Compound: CN(C)c1ccc(C(=C2C=CC(=[N+](C)C)C=C2)c2ccc(N(C)C)cc2)cc1.[Cl-] [GENTIAN VIOLET]
- Activity (Trypanosoma cruzi): 100%

Compound: COc1c(O)c(OC)c2c3c1CCN=C3C(C)(O)c1cc(O)ccc1-2 (stereo not given) [ISOGUATTOUREGIDINE]
- Activity (Leishmania donovani [1]): Active
- Activity (Leishmania braziliensis [6]): Active
- Activity (Leishmania amazonensis [3]): Active
- Activity (Leishmania amazonensis [4]): Active
- Activity (Trypanosoma cruzi): 92%

Compound: MEGLUMINE ANTIMONATE
- Activity (Leishmania donovani [1]): Active
- Activity (Leishmania braziliensis [2]): Active
- Activity (Leishmania amazonensis [3]): Active
- Activity (Leishmania amazonensis [4]): Active
